Results taken from article PMC5183561 (European journal of pharmacology, 2016).
Read-outs that look alike come from different tables or passages of the source. Where no end group is shown, it is not given here. [ ]: non-standard residue; d: D form. Dmt = Cc1cc(O)cc(C)c1C[C@H](N)C(=O)O; PWT2 core = not defined here

Experiments:
[1] = test system: rhesus monkeys (Macaca mulatta); assay: Warm water tail-withdrawal assay in monkeys; assay type: in vivo; conditions: n = 4; for duration of antinociception: 50°C water
delta receptor = delta receptor (Homo sapiens, UniProt P41143); assay: Calcium mobilization, CHO cells coexpressing delta and GαqG66Di5; assay type: cell-based
[2] = test system: NOP and classical opioid receptors; assay: Receptor binding studies, summary over all four receptors; set-up: species or system human; conditions: at all receptors (NOP, mu, kappa, delta), vs [Dmt^1]N/OFQ(1-13)-NH2
Outline: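 CHO membranes expressing human receptors (20–40 μg protein) were incubated 1 h at room temperature in 50 mM Tris, 0.5% BSA with test compound (1 pM–10 μM). […] Bound ligand was collected by filtration on PEI-soaked GF/B filters.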

[3] = biological target: T1, recombinant human kappa opioid receptor (Homo sapiens, UniProt P41145); assay: Displacement binding of [3H]-DPN, CHOkappa cell membranes; conditions: vs [Dmt^1]N/OFQ(1-13)-NH2
[4] = biological target: recombinant human delta opioid receptor (Homo sapiens, UniProt P41143); assay: Stimulated [35S]GTPγS binding, CHOdelta membranes; assay type: biochemical; conditions: intrinsic activity, DPDPE = 1.00, n≥5
NOP-RLuc/Gβ1-RGFP = NOP-RLuc/Gβ1-RGFP (Homo sapiens, UniProt P41146); assay: BRET NOP/G-protein interaction, HEK-293 membranes; assay type: biochemical
[5] = test system: NOP over opioid receptors; assay: In vitro functional assays, NOP selectivity summary; set-up: species or system human; conditions: range over functional assays
[6] = biological target: human recombinant kappa receptor (Homo sapiens, UniProt P41145); assay: Calcium mobilization, CHO cells coexpressing kappa and Gαqi5; assay type: cell-based; conditions: intrinsic activity, dynorphin A = 1.00
[7] = biological target: human recombinant mu receptor (Homo sapiens, UniProt P35372); assay: Calcium mobilization, CHO cells coexpressing mu and Gαqi5; assay type: cell-based
[8] = biological target: mu-RLuc/β-arrestin 2-RGFP (Homo sapiens, UniProt P35372); assay: BRET mu/β-arrestin 2 interaction, SH-SY5Y whole cells; assay type: cell-based; conditions: intrinsic activity, dermorphin = 1.00, inactive = inactive up to 1 μM
[9] = biological target: NOP-RLuc/β-arrestin 2-RGFP (Homo sapiens, UniProt P41146); assay: BRET NOP/β-arrestin 2 interaction, HEK-293 whole cells; assay type: cell-based
mu-RLuc/Gβ1-RGFP = mu-RLuc/Gβ1-RGFP (Homo sapiens, UniProt P35372); assay: BRET mu/G-protein interaction, SH-SY5Y membranes; assay type: biochemical; conditions: intrinsic activity, dermorphin = 1.00
[10] = biological target: T1, recombinant human kappa opioid receptor; assay: Stimulated [35S]GTPγS binding, CHOkappa membranes; assay type: biochemical
[11] = biological target: T2, human recombinant NOP receptor (Homo sapiens, UniProt P41146); assay: Calcium mobilization, CHO cells coexpressing NOP and Gαqi5; assay type: cell-based
[12] = biological target: T2, human recombinant NOP receptor; assay: Stimulated [35S]GTPγS binding, CHONOP membranes; assay type: biochemical; conditions: intrinsic activity, N/OFQ = 1.00, n≥5
[13] = biological target: recombinant human mu opioid receptor (Homo sapiens, UniProt P35372); assay: Stimulated [35S]GTPγS binding, CHOmu membranes; assay type: biochemical
[14] = test system: rhesus monkeys (Macaca mulatta); assay: Scratching responses in monkeys after intrathecal administration; assay type: in vivo; conditions: 3 nmol i.t., any time point, n = 4
[15] = test system: rhesus monkeys (Macaca mulatta); assay: Overt side effects; assay type: in vivo; conditions: 0.3-3 nmol i.t.
[16] = test system: NOP and classical opioid receptors; assay: Calcium mobilization, summary over the four cell lines; assay type: cell-based, human
[17] = biological target: T3, human recombinant mu opioid receptor (human, UniProt P35372 1-400); assay: cell-based or functional assay
[18] = biological target: human recombinant delta opioid receptor (human, UniProt P41143 1-372); assay: radioligand binding
[19] = biological target: human recombinant kappa opioid receptor (human, UniProt P41145 1-380); assay: radioligand binding
[20] = biological target: T3, human recombinant mu opioid receptor; assay: radioligand binding
[21] = biological target: human recombinant N/OFQ (NOP) receptor (human, UniProt P41146 1-370); assay: radioligand binding
[22] = biological target: T3, human recombinant mu opioid receptor; assay: radioligand binding; remark: listed apart in the source
[23] = agonist stimulated over basal specific binding, mean ± S.E.M.

T3 sequence (P35372 whole entry): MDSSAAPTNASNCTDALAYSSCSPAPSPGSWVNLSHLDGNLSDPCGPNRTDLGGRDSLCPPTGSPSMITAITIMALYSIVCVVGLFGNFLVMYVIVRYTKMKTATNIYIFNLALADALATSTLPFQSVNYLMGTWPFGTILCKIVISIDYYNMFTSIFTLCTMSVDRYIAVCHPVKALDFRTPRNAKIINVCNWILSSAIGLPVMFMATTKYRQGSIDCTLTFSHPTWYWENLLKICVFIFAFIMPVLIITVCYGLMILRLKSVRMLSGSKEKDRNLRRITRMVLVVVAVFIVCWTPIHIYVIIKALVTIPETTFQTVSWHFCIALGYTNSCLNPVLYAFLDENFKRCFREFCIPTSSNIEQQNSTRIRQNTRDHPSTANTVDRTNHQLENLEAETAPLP
human recombinant mu receptor, sequence (P35372 whole entry): as above
T2 sequence (P41146 whole entry): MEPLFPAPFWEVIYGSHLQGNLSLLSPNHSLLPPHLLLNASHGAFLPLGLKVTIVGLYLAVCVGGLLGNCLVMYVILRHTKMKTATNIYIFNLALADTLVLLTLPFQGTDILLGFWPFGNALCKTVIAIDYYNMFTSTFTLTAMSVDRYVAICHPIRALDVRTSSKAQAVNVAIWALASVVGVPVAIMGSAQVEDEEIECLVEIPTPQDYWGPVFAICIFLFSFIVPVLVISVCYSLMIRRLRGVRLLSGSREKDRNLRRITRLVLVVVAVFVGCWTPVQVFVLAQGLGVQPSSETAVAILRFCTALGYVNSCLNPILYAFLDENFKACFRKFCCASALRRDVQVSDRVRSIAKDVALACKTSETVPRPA
T1 sequence (P41145 whole entry): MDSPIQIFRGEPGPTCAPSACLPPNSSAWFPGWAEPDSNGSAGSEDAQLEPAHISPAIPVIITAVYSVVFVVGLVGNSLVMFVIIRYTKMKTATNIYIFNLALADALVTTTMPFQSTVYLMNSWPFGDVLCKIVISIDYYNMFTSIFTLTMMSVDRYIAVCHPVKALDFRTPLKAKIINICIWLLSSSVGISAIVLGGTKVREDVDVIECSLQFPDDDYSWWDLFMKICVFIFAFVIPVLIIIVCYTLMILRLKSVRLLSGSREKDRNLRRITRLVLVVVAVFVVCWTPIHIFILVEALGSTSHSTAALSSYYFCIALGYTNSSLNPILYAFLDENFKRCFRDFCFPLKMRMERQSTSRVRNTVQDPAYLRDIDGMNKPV
human recombinant delta opioid receptor, sequence (P41143 whole entry, stated change not applied): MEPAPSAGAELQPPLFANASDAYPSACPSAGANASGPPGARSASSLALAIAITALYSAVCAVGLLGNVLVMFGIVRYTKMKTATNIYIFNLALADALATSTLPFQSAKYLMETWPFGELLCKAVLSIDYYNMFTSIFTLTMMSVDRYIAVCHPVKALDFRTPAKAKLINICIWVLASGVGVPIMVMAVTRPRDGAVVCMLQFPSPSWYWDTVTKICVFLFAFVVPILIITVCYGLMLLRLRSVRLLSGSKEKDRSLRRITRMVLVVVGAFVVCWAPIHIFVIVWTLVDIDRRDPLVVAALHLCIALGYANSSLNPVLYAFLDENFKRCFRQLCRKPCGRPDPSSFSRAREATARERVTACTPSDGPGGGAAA
delta receptor, sequence (P41143 whole entry): as the sequence (P41143 whole entry, stated change not applied) above
recombinant human mu opioid receptor, sequence (P35372 whole entry): as the sequence (P35372 whole entry) above
human recombinant N/OFQ (NOP) receptor, sequence (P41146 whole entry): as the sequence (P41146 whole entry) above
human recombinant kappa opioid receptor, sequence (P41145 whole entry): as the sequence (P41145 whole entry) above
recombinant human delta opioid receptor, sequence (P41143 whole entry): as the sequence (P41143 whole entry, stated change not applied) above
human recombinant kappa receptor, sequence (P41145 whole entry): as the sequence (P41145 whole entry) above

`Cc1cc(O)cc(C)c1C[C@H](N)C(=O)NCC(=O)NCC(=O)N[C@@H](Cc1ccccc1)C(=O)N[C@H](C(=O)NCC(=O)N[C@@H](C)C(=O)N[C@@H](CCCNC(=N)N)C(=O)N[C@@H](CCCCN)C(=O)N[C@@H](CO)C(=O)N[C@@H](C)C(=O)N[C@@H](CCCNC(=N)N)C(=O)N[C@@H](CCCCN)C(=O)N[C@@H](CSC1CC(=O)N(CCC(=O)NCCCN(CCCCN(CCCNC(=O)CCN2C(=O)CC(SC[C@H](NC(=O)[C@H](CCCCN)NC(=O)[C@H](CCCNC(=N)N)NC(=O)[C@H](C)NC(=O)[C@H](CO)NC(=O)[C@H](CCCCN)NC(=O)[C@H](CCCNC(=N)N)NC(=O)[C@H](C)NC(=O)CNC(=O)[C@@H](NC(=O)[C@H](Cc3ccccc3)NC(=O)CNC(=O)CNC(=O)[C@@H](N)Cc3c(C)cc(O)cc3C)[C@@H](C)O)C(N)=O)C2=O)CCCNC(=O)CCN2C(=O)CC(SC[C@H](NC(=O)[C@H](CCCCN)NC(=O)[C@H](CCCNC(=N)N)NC(=O)[C@H](C)NC(=O)[C@H](CO)NC(=O)[C@H](CCCCN)NC(=O)[C@H](CCCNC(=N)N)NC(=O)[C@H](C)NC(=O)CNC(=O)[C@@H](NC(=O)[C@H](Cc3ccccc3)NC(=O)CNC(=O)CNC(=O)[C@@H](N)Cc3c(C)cc(O)cc3C)[C@@H](C)O)C(N)=O)C2=O)CCCNC(=O)CCN2C(=O)CC(SC[C@H](NC(=O)[C@H](CCCCN)NC(=O)[C@H](CCCNC(=N)N)NC(=O)[C@H](C)NC(=O)[C@H](CO)NC(=O)[C@H](CCCCN)NC(=O)[C@H](CCCNC(=N)N)NC(=O)[C@H](C)NC(=O)CNC(=O)[C@@H](NC(=O)[C@H](Cc3ccccc3)NC(=O)CNC(=O)CNC(=O)[C@@H](N)Cc3c(C)cc(O)cc3C)[C@@H](C)O)C(N)=O)C2=O)C1=O)C(N)=O)[C@@H](C)O` (stereo partly shown) [PWT2-[Dmt^1], PWT2-[Dmt^1]N/OFQ(1-13)] gave a duration of antinociception ([1]; 0.3 nmol i.t.) of 2 h, a duration of antinociception ([1]; 1 nmol i.t.) of 6 h and a duration of antinociception ([1]; 3 nmol i.t.) of 24 h. For the same molecule, the “potency lower than DPDPE” value (delta receptor; delta) was 23 fold, the “α ± S.E.M. delta” value (delta receptor; intrinsic activity, DPDPE = 1.00) was 0.80 ± 0.08 and the “lower affinity than the parent peptide” value [2] was “approximately 10 fold”. The “loss of affinity at kappa compared to parent compound” value [3] was ~ 18 fold, the “α ± S.E.M. delta” value [4] was 0.87 ± 0.07 and the “α ± S.E.M. NOP, Gβ1-protein” value (NOP-RLuc/Gβ1-RGFP) was 1.04 ± 0.04. The “NOP selectivity in in vitro functional assays” value [5] was 2 – 10 fold, the “α ± S.E.M. kappa” value [6] was 0.86 ± 0.03 and the Emax ([7]; CHO, read-out: maximal effects over basal, mu) was 283 ± 3%. For the same molecule, the “α ± S.E.M. mu” value ([7]; calcium mobilization, intrinsic activity, dermorphin = 1.00) was 0.87 ± 0.04, the “lower potency compared to dermorphin” value ([7]; calcium mobilization, mu) was 23 fold and the “α ± S.E.M. mu, β-arrestin2” value [8] was 0.82 ± 0.07. For the same molecule, the “α ± S.E.M. NOP, β-arrestin2” value [9] was 0.58 ± 0.10, the “α ± S.E.M. mu, Gβ1-protein” value (mu-RLuc/Gβ1-RGFP) was 1.43 ± 0.12 and the “Emax as stimulation factor, kappa” value [10, 23] was 2.43 ± 0.08 fold. For the same molecule, the “α ± S.E.M. kappa” value ([10]; intrinsic activity, dynorphin A = 1.00, n≥5) was 1.40 ± 0.11, the “reduced potency compared to N/OFQ” value ([11]; NOP) was 58 fold and the “α ± S.E.M. NOP” value ([11]; intrinsic activity, N/OFQ = 1.00) was 0.98 ± 0.08. The “α ± S.E.M. NOP” value [12] was 1.23 ± 0.13, the “Emax as stimulation factor, mu” value [13, 23] was 2.84 ± 0.11 fold and the “α ± S.E.M. mu” value ([13]; intrinsic activity, dermorphin = 1.00, n≥5) was 0.98 ± 0.07. For the same molecule, the “scratching responses in 15-min observation period” value [14] was “did not significantly elicit scratching responses”, the “overt side effects including sedation or motor impairment” value [15] was “did not cause any overt side effects” and the “reduced potency compared to [Dmt^1]N/OFQ(1-13)-NH2” value [16] was 3 to 30 fold.

For `O=C1CC[C@@]2(O)[C@H]3Cc4ccc(O)c5c4[C@@]2(CCN3CC2CC2)[C@H]1O5` [naltrexone, Naltrexone, reference compound], the “effect of antagonist on i.t. PWT2-[Dmt^1] (3 nmol)-induced antinociception” value ([1]; naltrexone 0.03 mg/kg s.c., given 1 h 10 min after PWT2-[Dmt^1]) was “inactive”.

B1: Dermorphin (peptide)
peptide: YAFGYPS
In the case of B1, the “stimulation of [^35S]GTPγS binding, CHO mu membranes: Emax as stimulation factor” value (“stimulation of [^35S]GTPγS binding” for short) [17] is reported as 2.88 fold.

B2: PWT2-[Dmt^1]N/OFQ(1-13) (peptide)
peptide: [Dmt]GGFTGARKSARKC(PWT2 core)-NH2
modifications: reading uncertain; also: Cys14 joined to the PWT2 core by thio-Michael reaction
For B2, the “stimulation of [^35S]GTPγS binding” value [17] was 2.84 fold, the pKi [18] was 8.42 and the pKi [19] was 9.13. It also gave a pKi [20] of 9.25 and a pKi [21] of 9.13.

B3: [Dmt^1]N/OFQ(1-13)-NH2 (peptide)
peptide: [Dmt]GGFTGARKSARK-NH2
modifications: N-terminus assumed
SMILES: Cc1cc(O)cc(C)c1C[C@H](N)C(=O)NCC(=O)NCC(=O)N[C@@H](Cc1ccccc1)C(=O)N[C@H](C(=O)NCC(=O)N[C@@H](C)C(=O)N[C@@H](CCCNC(=N)N)C(=O)N[C@@H](CCCCN)C(=O)N[C@@H](CO)C(=O)N[C@@H](C)C(=O)N[C@@H](CCCNC(=N)N)C(=O)N[C@@H](CCCCN)C(N)=O)[C@@H](C)O
For B3, the pKi [22] was 10.4, the “stimulation of [^35S]GTPγS binding” value [17] was 3.06 fold and the pKi [18] was 9.99. The pKi [19] was 10.4, the pKi [20] was 10 and the pKi [21] was 10.4.
